Data from ChEMBL document CHEMBL1146234, “Synthesis and biological evaluation of N-pyrazolyl-N'-alkyl/benzyl/phenylureas: a new class of potent inhibitors of interleukin 8-induced neutrophil chemotaxis” (J Med Chem, 2007).
Activity calls are given as the source filed them. The rule behind the calls is not given here.

How the values were obtained:
Neutrophil [1] = test: Cytotoxicity against human neutrophils assessed as viable cells after 2 hrs; type: functional; set-up: concentration or dose not given beside the values
Summary of the method: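 Human neutrophils (2 × 10⁶/mL) from healthy donors were incubated 2 h at 37 °C under CO₂ in HBSS:PBS (3:1) with 1 mg/mL BSA, with compounds. Membrane integrity was read by fluorescein diacetate/ethidium bromide staining for 10 min at room temperature, under UV dark-field microscopy. Green cells were scored viable; red nuclei were scored necrotic.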

Neutrophil [2] = test: Inhibition of fMLP-induced neutrophil chemotaxis after 45 mins by Boyden chamber assay; type: functional, cell-based; conditions: Homo sapiens
Summary of the method: (§1)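 Leading-front Boyden assay with donor neutrophils. Cells were preincubated 15 min at room temperature ± compound. Then 4 × 10⁵ cells were placed above a 3 µm cellulose ester filter, with IL8 or fMLP below. After 45 min at 37 °C, filters were hematoxylin-stained and the leading-front distance was read at ×400, 5 fields per filter, in duplicate. Net migration = stimulated minus spontaneous. IC₅₀ came from nonlinear regression, ≥3 experiments.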

Neutrophil [3] = test: Inhibition of IL8-induced neutrophil chemotaxis after 45 mins by Boyden chamber assay; type: functional, cell-based; conditions: Homo sapiens, 0.75 h; summary of the method: as §1
Mus musculus [4] = test: Granulocyte percentage in zymosan-induced Swiss mouse peritoneal fluid at 100 mg/kg, po
Mus musculus [5] = test: Inhibition of peritoneal granulocyte count in zymosan-induced Swiss mouse peritoneal fluid at 100 mg/kg, po; type: functional
Summary of the method: (§2)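 Male Swiss mice (25-30 g), fasted 16 h, n = 8 per group, were dosed orally 1 h before i.p. zymosan (5 mg/mL, 0.2 mL). Dexamethasone 1 mg/kg os served as reference. At 4 h, peritoneal lavage used 3 mL PBS with 3 mM EDTA. Total leukocytes were counted in a Neubauer chamber (Türk 1:100), with differentials by light microscopy. Counts were compared with vehicle by Student's t-test.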

Mus musculus [6] = test: Monocyte percentage in zymosan-induced Swiss mouse peritoneal fluid at 100 mg/kg, po
Mus musculus [7] = test: Lymphocyte percentage in zymosan-induced Swiss mouse peritoneal fluid at 100 mg/kg, po
Mus musculus [8] = test: Inhibition of peritoneal cell count in zymosan-induced Swiss mouse peritoneal fluid at 100 mg/kg, po; type: functional; summary of the method: as §2
Mus musculus [9] = test: Percentage of lymphocytes in zymosan-induced Swiss mouse peritoneal fluid at 1 mg/kg, po
Mus musculus [10] = test: Percentage of granulocytes in zymosan-induced Swiss mouse peritoneal fluid at 1 mg/kg, po
Mus musculus [11] = test: Inhibition of peritoneal cell count in zymosan-induced Swiss mouse peritoneal fluid at 1 mg/kg, po; type: functional; conditions: read-out: Inhibition; summary of the method: as §2
Mus musculus [12] = test: Inhibition of peritoneal granulocyte count in zymosan-induced Swiss mouse peritoneal fluid at 1 mg/kg, po; type: functional; summary of the method: as §2
Mus musculus [13] = test: Percentage of monocytes in zymosan-induced Swiss mouse peritoneal fluid at 1 mg/kg, po

Compound	IC50 (Neutrophil [3]) [nM]	Activity (Neutrophil [1]) [%]	Activity (Neutrophil [2])	further results
CC(C)NC(=O)Nc1c(C#N)cnn1CC(O)c1ccccc1 (stereo not given)	35	90	inactive	
CC(C)NC(=O)Nc1ccnn1CC(O)c1ccccc1 (stereo not given)	825	90	inactive	
CCOC(=O)c1cnn(CC(O)c2ccccc2)c1NC(=O)N1CCN(Cc2ccccc2)CC1 (stereo not given)		90	inactive	
CCOC(=O)c1cnn(CC(O)c2ccccc2)c1NC(=O)N1CCOCC1 (stereo not given)	950	90	inactive	
CCOC(=O)c1cnn(CC(O)c2ccccc2)c1NC(=O)N1CCN(C)CC1 (stereo not given)	865	90	inactive	
N#Cc1cnn(CC(O)c2ccccc2)c1NC(=O)Nc1ccccc1 (stereo not given)	225	90	inactive	
CCOC(=O)c1cnn(CC(O)c2ccccc2)c1NC(=O)Nc1cccc(OC)c1 (stereo not given)	1400	90	inactive	
C[C@@H]1C[C@H]2[C@@H]3CCC4=CC(=O)C=C[C@]4(C)[C@@]3(F)[C@@H](O)C[C@]2(C)[C@@]1(O)C(=O)CO [DEXAMETHASONE]				% lymphocytes at 1 mg/kg (Mus musculus [9]): 44%; % granulocytes at 1 mg/kg (Mus musculus [10]): 42%; inhibition in vivo at 1 mg/kg (Mus musculus [11]): 33%; inhibition in vivo at 1 mg/kg (Mus musculus [12]): 62%; % monocytes at 1 mg/kg (Mus musculus [13]): 14%
CCOC(=O)c1cnn(CC(O)c2ccccc2)c1NC(=O)NC1CC1 (stereo not given)	5520	90	inactive	
CCOC(=O)c1cnn(CC(O)c2ccccc2)c1NC(=O)N1CCCCC1 (stereo not given)	3090	90	inactive	
CC(C)NC(=O)Nc1c(C(=O)O)cnn1CC(O)c1ccccc1 (stereo not given)	251	90	inactive	
CCOC(=O)c1cnn(CC(O)c2ccccc2)c1NC(=O)N1CCCC1 (stereo not given)	4950	90	inactive	
CCOCCNC(=O)Nc1c(C(=O)OCC)cnn1CC(O)c1ccccc1 (stereo not given)	1000	90	inactive	

Further lines, with some results ahead:

IC50 (Neutrophil [3]) [nM]	Compound	Activity (Neutrophil [1]) [%]	Activity (Neutrophil [2])	further results
570	CCOC(=O)c1cnn(CC(O)c2ccccc2)c1NC(=O)NCc1cccc(Cl)c1 (stereo not given)	90	inactive	
198	CCOC(=O)c1cnn(CC(O)c2ccccc2)c1NC(=O)NCc1cccc(Br)c1 (stereo not given)	90	inactive	
33	CCOC(=O)c1cnn(CC(O)c2ccccc2)c1NC(=O)Nc1ccccc1F (stereo not given)	90	inactive	
36	CCOC(=O)c1cnn(CC(O)c2ccccc2)c1NC(=O)Nc1cccc(F)c1 (stereo not given)	90	inactive	% granulocytes at 100 mg/kg (Mus musculus [4]): 62%; inhibition in vivo at 100 mg/kg (Mus musculus [5]): 33%; % monocytes at 100 mg/kg (Mus musculus [6]): 10%; % lymphocytes at 100 mg/kg (Mus musculus [7]): 28%; inhibition in vivo at 100 mg/kg (Mus musculus [8]): 29%
610	CCOC(=O)c1cnn(CC(O)c2ccccc2)c1NC(=O)NCCc1ccccc1 (stereo not given)	90	inactive	
1780	CCOC(=O)c1cnn(CC(O)c2ccccc2)c1NC(=O)NCc1ccccc1Br (stereo not given)	90	inactive	
318	CCOC(=O)c1cnn(CC(O)c2ccccc2)c1NC(=O)NCc1cccc(F)c1 (stereo not given)	90	inactive	
212	CCOC(=O)c1cnn(CC(O)c2ccccc2)c1NC(=O)NCc1ccc(F)cc1 (stereo not given)	90	inactive	
1560	CCOC(=O)c1cnn(CC(O)c2ccccc2)c1NC(=O)Nc1cccc(Cl)c1 (stereo not given)	90	inactive	
1490	CCOC(=O)c1cnn(CC(O)c2ccccc2)c1NC(=O)NCc1ccccc1F (stereo not given)	90	inactive	
1240	CCOC(=O)c1cnn(CC(O)c2ccccc2)c1NC(=O)NCc1ccccc1Cl (stereo not given)	90	inactive	
424	CCOC(=O)c1cnn(CC(O)c2ccccc2)c1NC(=O)Nc1cccc(Br)c1 (stereo not given)	90	inactive	
935	CCOC(=O)c1cnn(CC(O)c2ccccc2)c1NC(=O)NCc1ccc(Cl)cc1 (stereo not given)	90	inactive	
92	CCOC(=O)c1cnn(CC(O)c2ccccc2)c1NC(=O)Nc1ccc(Br)cc1 (stereo not given)	90	inactive	
1200	CCOC(=O)c1cnn(CC(O)c2ccccc2)c1NC(=O)Nc1ccccc1OC (stereo not given)	90	inactive	
3890	CCOC(=O)c1cnn(CC(O)c2ccccc2)c1NC(=O)NCc1ccc(Br)cc1 (stereo not given)	90	inactive	
445	CCOC(=O)c1cnn(CC(O)c2ccccc2)c1NC(=O)Nc1ccc(C)cc1 (stereo not given)	90	inactive	
33	CCOC(=O)c1cnn(CC(O)c2ccccc2)c1NC(=O)Nc1ccc(F)cc1 (stereo not given)	90	inactive	
345	CCOC(=O)c1cnn(CC(O)c2ccccc2)c1NC(=O)Nc1ccc(Cl)cc1 (stereo not given)	90	inactive	
398	CCOC(=O)c1cnn(CC(O)c2ccccc2)c1NC(=O)Nc1cccc(C)c1 (stereo not given)	90	inactive	
